The nature of assay [1]: reducers of endogenous Her2 protein level, primary screen, SKBR3 breast tumor cells, AlphaScreen, ATP viability (AID 461;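 active means Her2 level under about 52% in both replicate screens, with viability over 70% of control, limit read from the data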;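 on Her2 level: lower value means less Her2 protein in the cells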;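 on viability: percent of carrier control wells set as 100% viability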). To be noted: 18-24 h, measured here: SKBR3 viability, ATP luminescence, at 10 µM. In general terms: In Alpha technology, singlet oxygen from a donor bead excites a nearby acceptor bead.
Assay [2] deals with Receptor tyrosine-protein kinase erbB-2 (Homo sapiens) (UniProt P04626). The assay is described as above. To be noted: 18-24 h, at 10 µM, stronger effect = lower value.
Receptor tyrosine-protein kinase erbB-2 (Homo sapiens), sequence (P04626 whole entry, looked up): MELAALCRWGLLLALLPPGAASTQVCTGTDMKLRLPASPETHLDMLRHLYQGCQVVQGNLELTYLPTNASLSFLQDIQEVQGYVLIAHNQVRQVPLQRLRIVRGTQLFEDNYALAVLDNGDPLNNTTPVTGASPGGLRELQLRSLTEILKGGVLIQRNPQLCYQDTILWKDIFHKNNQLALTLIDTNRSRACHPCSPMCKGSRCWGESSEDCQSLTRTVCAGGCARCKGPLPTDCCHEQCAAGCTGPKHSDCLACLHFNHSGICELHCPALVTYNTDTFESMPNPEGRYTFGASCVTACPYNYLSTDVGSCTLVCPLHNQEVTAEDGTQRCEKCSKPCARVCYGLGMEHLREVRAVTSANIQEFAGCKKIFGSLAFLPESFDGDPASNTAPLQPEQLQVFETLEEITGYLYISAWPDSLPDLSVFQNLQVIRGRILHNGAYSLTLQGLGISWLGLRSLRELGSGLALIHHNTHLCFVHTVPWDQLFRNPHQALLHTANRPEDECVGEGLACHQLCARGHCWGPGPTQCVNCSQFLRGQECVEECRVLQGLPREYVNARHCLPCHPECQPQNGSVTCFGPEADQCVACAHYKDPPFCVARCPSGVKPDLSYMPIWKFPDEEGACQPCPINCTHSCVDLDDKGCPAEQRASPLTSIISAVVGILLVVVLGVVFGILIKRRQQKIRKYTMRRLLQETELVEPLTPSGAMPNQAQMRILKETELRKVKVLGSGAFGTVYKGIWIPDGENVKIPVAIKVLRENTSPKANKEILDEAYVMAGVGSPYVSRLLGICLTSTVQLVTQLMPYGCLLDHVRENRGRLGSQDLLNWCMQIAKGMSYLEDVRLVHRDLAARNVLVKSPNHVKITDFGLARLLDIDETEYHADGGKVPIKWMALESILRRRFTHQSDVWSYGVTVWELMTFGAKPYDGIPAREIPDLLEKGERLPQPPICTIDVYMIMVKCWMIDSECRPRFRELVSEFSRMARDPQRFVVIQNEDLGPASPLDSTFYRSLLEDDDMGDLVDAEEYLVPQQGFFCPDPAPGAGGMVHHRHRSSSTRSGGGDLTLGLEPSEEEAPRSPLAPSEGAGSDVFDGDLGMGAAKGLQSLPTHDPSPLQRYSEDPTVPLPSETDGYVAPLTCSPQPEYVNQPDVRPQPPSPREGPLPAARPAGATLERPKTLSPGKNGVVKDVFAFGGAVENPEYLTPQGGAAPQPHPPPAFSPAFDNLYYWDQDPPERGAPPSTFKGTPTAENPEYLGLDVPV
The nature of assay [3]: SK-BR-3 cell growth inhibitors, pilot screen, 24 h, human (AID 572;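 active means viability at or below 10% of carrier control in both of two separate runs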;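 further: compound exposure lasted between 18 and 24 h rather than exactly 24 h; 100% = carrier-treated control wells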). The note with it: SK-BR-3 viability, CellTiter-Glo luminescence, at 10 µM, stronger effect = lower value. (ATP-based viability assays read luminescence as a measure of living cells.)
Assay [4] in a line: HUVEC growth inhibition – cell-based, human, primary screen (AID 575;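 active means viability at or below 30% in both replicate assays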;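 further: 100% = median of untreated cell wells with 0.1% DMSO on each plate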). The note with it: HUVEC proliferation, CellTiter-Glo luminescence, 72 h; at 10 µM; stronger effect = lower value. Summed up: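 system = HUVEC primary cells | amount = 1250 cells/well | buffer or medium = supplemented EBM, 2% fetal bovine serum | dosing = single-point 10 µM, DMSO 0.1% final | times = 72 h compound incubation | detection = CTG luminescence | read-out = % viability relative to median vehicle-well signal on each plate | control set = vehicle and MePR control wells | format = collagen-coated 384-well format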

The nature of assay [5]: growth inhibitors of H69AR lung tumor, primary screen, human, duplicate replicates (AID 580;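 active means viability at or under a set limit in both replicates, limit being median viability minus 3 SD, cut at about 48% in these data, passing the limit was not always enough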;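 further: 100% = mean luminescence of untreated wells and 0% = no signal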). The note with it: H69AR lung tumor cells viability, ATP luminescence, 72 h; at 10 µM; stronger effect = lower value.
A short description of assay [6]: reversal of MRP1-mediated doxorubicin resistance, pilot screen, H69AR cells, doxorubicin co-treatment (AID 601;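 active means viability loss from added drug above about 55%, and viability with drug at most 40%, in both replicates, limit read from the data, passing the limit was not always enough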). To be noted: CellTiter-Glo, 72 h, at 10 µM; for differential viability (reversal): stronger effect = higher value.
Assay [7] in a line: 384-well plate pilot, post-Golgi transport modulator project, inhibition of yeast transport mutant growth (AID 636; in the data active means inhibition above about 31%). The note with it: absorbance 615 nm, about 18 h, stronger effect = higher value.
A short description of assay [8]: growth suppression of yeast trafficking mutant, preliminary HTS, modulators of trafficking downstream of Golgi apparatus project, 1536-format plate, OD 615 nm (AID 637). To be noted: yeast transport mutant growth, absorbance 615 nm, 18 h; stronger effect = higher value.
Setting [9] is: H69AR cells + 2 uM doxorubicin, measured here: viability with 2 uM doxorubicin, stronger effect = lower value.
[10] abbreviates: H69AR cells, compound alone cytotoxicity.

These results are taken from PubChem BioAssay.

The term viability denotes a read-out of living cells in per cent, often relative to untreated cells. One may read the inhibition as the drop in the measured response relative to a control, in per cent.

Activity calls are given as the source filed them. Unless noted, no stated cut-off is given here; in the data, active means inhibition above about 30%; inactive means the rest.

For `CCOC(=O)CN1C(=O)C2(OCCCO2)c2ccccc21`, the viability is 99% in assay [1]; 99% (inactive) in assay [3]; 99.7% (inactive) in assay [4]; 101% (inactive) in assay [5]; 89.7% in assay [6] (setting [9]); 101% in assay [6] (setting [10]). For the same compound, in assay [2], the Her2 level is 109% (inactive). In assay [6] (H69AR cells + 2 uM doxorubicin), the differential viability (reversal) was 11.1% (inactive). Also, the inhibition in assay [7] was -7.66% (inactive); in assay [8], -11% (inactive).
With `C=CCOc1cccc(C2/C(=C(\O)c3ccc(F)cc3)C(=O)C(=O)N2CCN(C)C)c1` (stereo not given), the viability is 96.5% in assay [1]; 96.5% (inactive) in assay [3]; 98% (inactive) in assay [4]; 105% (inactive) in assay [5]; 94.6% in assay [6] (setting [9]); 105% in assay [6] (setting [10]). Moreover, the Her2 level in assay [2] was 97.5% (inactive). Besides, in assay [6] (H69AR cells + 2 uM doxorubicin), the differential viability (reversal) is 10.4% (inactive). In addition, the inhibition in assay [7] is -2.11% (inactive); in assay [8], 0.98% (inactive).
For `CCn1c(=O)n(CC(=O)NCc2ccccc2OC)c(=O)c2ccccc21`, the viability in assay [1] is 95%; in assay [3], 95% (inactive); in assay [4], 87.5% (inactive); in assay [5], 101% (inactive); in assay [6] (setting [9]) it was 97.4%; in assay [6] (setting [10]) it was 101%. Moreover, the Her2 level in assay [2] was 84% (inactive). In addition, in assay [6] (H69AR cells + 2 uM doxorubicin), the differential viability (reversal) is 3.65% (inactive). The inhibition in assay [7] was 0.92% (inactive); in assay [8], -3.06% (inactive).
Turning to `CCOC(=O)c1cnn(-c2cc(C)nc3c(-c4ccccc4)c(C)nn23)c1N`, the viability in assay [1] was 120%; in assay [3], 120% (inactive); in assay [4] it was 84.2% (inactive); in assay [5], 89.4% (inactive); in assay [6] (setting [9]), 73.7%; in assay [6] (setting [10]), 89.4%. Moreover, in assay [2], the Her2 level was 89% (inactive). In assay [6] (H69AR cells + 2 uM doxorubicin), the differential viability (reversal) is 15.7% (inactive). Moreover, the figures for the inhibition in assay [7] and in assay [8] were -3.77% (inactive) and -5.56% (inactive), respectively.
With `CC1(C)CC(=O)c2cc(OCC(=O)NCCCN3CCN(c4ccccc4F)CC3)ccc2O1`, the viability in assay [1] was 81%; in assay [3], 81% (inactive); in assay [4], 59.3% (inactive); in assay [5] it was 80% (inactive); in assay [6] (setting [9]), 86%; in assay [6] (setting [10]), 80%. For the same compound, in assay [2], the Her2 level is 85.5% (inactive). In addition, the differential viability (reversal) in assay [6] (H69AR cells + 2 uM doxorubicin) was -5.98% (inactive). The figures for the inhibition in assay [7] and in assay [8] were -4.61% (inactive) and -3.45% (inactive), respectively.
Turning to `CCC(=O)N1CCCc2cc(S(=O)(=O)N3CCCc4ccccc43)ccc21`, the viability was 89.5% in assay [1]; 89.5% (inactive) in assay [3]; 87.2% (inactive) in assay [4]; 77.6% (inactive) in assay [5]; 81.5% in assay [6] (setting [9]); 77.6% in assay [6] (setting [10]). Also, in assay [2], the Her2 level was 76.5% (inactive). The differential viability (reversal) in assay [6] (H69AR cells + 2 uM doxorubicin) is -3.92% (inactive). The figures for the inhibition in assay [7] and in assay [8] were -2.76% (inactive) and -2.1% (inactive), respectively.
With `N#Cc1c(-c2ccccc2)nc(SCc2nc(N)nc(N3CCCCC3)n2)[nH]c1=O`, the viability in assay [1] was 90.5%; in assay [3] it was 90.5% (inactive); in assay [4], 81.5% (inactive); in assay [5] it was 99.9% (inactive); in assay [6] (setting [9]), 102%; in assay [6] (setting [10]), 99.9%. The Her2 level in assay [2] was 86.5% (inactive). Moreover, the differential viability (reversal) in assay [6] (H69AR cells + 2 uM doxorubicin) is -2.35% (inactive). In addition, the inhibition in assay [7] was -6% (inactive); in assay [8], 5.08% (inactive).
In the case of `Cn1cccc1Cc1nnc(SCC(=O)Nc2ccccc2F)n1-c1ccc(F)cc1`, the viability in assay [1] was 87.5%; in assay [3] it was 87.5% (inactive); in assay [4], 103% (inactive); in assay [5] it was 98.2% (inactive); in assay [6] (setting [9]), 101%; in assay [6] (setting [10]), 98.2%. In assay [2], the Her2 level is 99.5% (inactive). For the same compound, the differential viability (reversal) in assay [6] (H69AR cells + 2 uM doxorubicin) was -2.87% (inactive). The inhibition in assay [7] is -1.28% (inactive); in assay [8], -6.5% (inactive).
As to `COc1ccc(C2CC(=O)c3cnc(NC(=O)c4ccccc4OC)nc3C2)c(OC)c1` (stereo not given), the viability in assay [1] is 97.5%; in assay [3], 97.5% (inactive); in assay [4], 75.1% (inactive); in assay [5] it was 87% (inactive); in assay [6] (setting [9]) it was 92.7%; in assay [6] (setting [10]), 87%. In addition, the Her2 level in assay [2] is 49% (active). Further, the differential viability (reversal) in assay [6] (H69AR cells + 2 uM doxorubicin) was -5.78% (inactive). Also, the results for the inhibition in assay [7] and in assay [8] were -5.07% (inactive) and 1.15% (inactive), respectively.
In the case of `CCOC(=O)C(NCc1ccccc1OC)(NC(C)=O)C(F)(F)F` (stereo not given), the viability in assay [1] was 116%; in assay [3], 116% (inactive); in assay [4] it was 98.8% (inactive); in assay [5], 91.8% (inactive); in assay [6] (setting [9]), 90.1%; in assay [6] (setting [10]) it was 91.8%. Also, the Her2 level in assay [2] is 91% (inactive). Also, in assay [6] (H69AR cells + 2 uM doxorubicin), the differential viability (reversal) is 1.75% (inactive). The inhibition in assay [7] is -2.6% (inactive); in assay [8], -0.63% (inactive).
Consider `C=CCn1c(COc2ccccc2F)nnc1SCC(=O)N1CC(=O)Nc2ccccc21`, for which the viability in assay [1] was 92%; in assay [3], 92% (inactive); in assay [4] it was 109% (inactive); in assay [5], 92.2% (inactive); in assay [6] (setting [9]), 89.3%; in assay [6] (setting [10]), 92.2%. Also, the Her2 level in assay [2] is 104% (inactive). Besides, the differential viability (reversal) in assay [6] (H69AR cells + 2 uM doxorubicin) was 2.88% (inactive). For the same compound, the inhibition is -4.46% (inactive) in assay [7] and 51.5% (active) in assay [8].
`CN=C1CC(C)(C)CC(=O)/C1=C(/O)CCC(=O)NC`: the viability in assay [1] was 104%; in assay [3] it was 104% (inactive); in assay [4], 95.5% (inactive); in assay [5], 102% (inactive); in assay [6] (setting [9]) it was 92.1%; in assay [6] (setting [10]) it was 102%. In addition, the Her2 level in assay [2] was 84% (inactive). The differential viability (reversal) in assay [6] (H69AR cells + 2 uM doxorubicin) is 10.2% (inactive). Further, the inhibition in assay [7] was -2.63% (inactive); in assay [8], -3.97% (inactive).
In the case of `Cc1cccc(N2CCN(C(=O)c3cc4c(=O)[nH]c5ccccc5c4n3C)CC2)c1C`, the viability in assay [1] is 72.5%; in assay [3], 72.5% (inactive); in assay [4] it was 65.5% (inactive); in assay [5], 95.9% (inactive); in assay [6] (setting [9]) it was 82.9%; in assay [6] (setting [10]), 95.9%. The Her2 level in assay [2] is 57.5% (inactive). Also, the differential viability (reversal) in assay [6] (H69AR cells + 2 uM doxorubicin) is 13% (inactive). Further, the inhibition is -3.33% (inactive) in assay [7] and 11% (inactive) in assay [8].
Regarding `O=C1CSC(c2cccc(F)c2)N1c1ccccc1F` (stereo not given), the viability was 86% in assay [1]; 86% (inactive) in assay [3]; 98.8% (inactive) in assay [4]; 97.5% (inactive) in assay [5]; 88.2% in assay [6] (setting [9]); 97.5% in assay [6] (setting [10]). In assay [2], the Her2 level is 102% (inactive). Further, the differential viability (reversal) in assay [6] (H69AR cells + 2 uM doxorubicin) is 9.31% (inactive). The inhibition is -4.87% (inactive) in assay [7] and 7.38% (inactive) in assay [8].
